Results: paper PMC6805150 (Bioorganic & medicinal chemistry, 2014)
One block for each molecule: values may come before it. No end group written: not given here.

Legend:
[1] = target: T1, RXRα (Homo sapiens, UniProt P19793); assay: Gal4-RXRα transactivation assay in HEK-293-luciferase reporter cells; assay type: cell-based
T1 sequence (P19793 1-462): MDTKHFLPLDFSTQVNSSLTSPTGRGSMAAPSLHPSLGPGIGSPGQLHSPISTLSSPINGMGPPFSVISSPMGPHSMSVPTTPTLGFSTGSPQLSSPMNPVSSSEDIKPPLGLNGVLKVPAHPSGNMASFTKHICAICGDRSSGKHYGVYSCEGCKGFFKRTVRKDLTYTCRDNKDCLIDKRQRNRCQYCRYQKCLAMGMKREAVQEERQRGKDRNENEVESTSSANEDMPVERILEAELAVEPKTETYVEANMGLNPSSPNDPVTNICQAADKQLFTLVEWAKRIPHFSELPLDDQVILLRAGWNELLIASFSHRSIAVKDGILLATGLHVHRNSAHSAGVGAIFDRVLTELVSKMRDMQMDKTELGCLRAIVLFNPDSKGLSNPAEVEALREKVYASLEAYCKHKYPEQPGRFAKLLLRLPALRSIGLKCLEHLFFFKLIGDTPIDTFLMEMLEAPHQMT

[2] = target: T2, recombinant IKKα (Homo sapiens, UniProt O15111); assay: LANCE Ultra TR-FRET kinase assay, recombinant IKKα; assay type: biochemical; conditions: 20 μM AdAr; ATP near apparent Km; vs solvent control; ± SD, 3–4 experiments
T2 sequence (O15111 1-745): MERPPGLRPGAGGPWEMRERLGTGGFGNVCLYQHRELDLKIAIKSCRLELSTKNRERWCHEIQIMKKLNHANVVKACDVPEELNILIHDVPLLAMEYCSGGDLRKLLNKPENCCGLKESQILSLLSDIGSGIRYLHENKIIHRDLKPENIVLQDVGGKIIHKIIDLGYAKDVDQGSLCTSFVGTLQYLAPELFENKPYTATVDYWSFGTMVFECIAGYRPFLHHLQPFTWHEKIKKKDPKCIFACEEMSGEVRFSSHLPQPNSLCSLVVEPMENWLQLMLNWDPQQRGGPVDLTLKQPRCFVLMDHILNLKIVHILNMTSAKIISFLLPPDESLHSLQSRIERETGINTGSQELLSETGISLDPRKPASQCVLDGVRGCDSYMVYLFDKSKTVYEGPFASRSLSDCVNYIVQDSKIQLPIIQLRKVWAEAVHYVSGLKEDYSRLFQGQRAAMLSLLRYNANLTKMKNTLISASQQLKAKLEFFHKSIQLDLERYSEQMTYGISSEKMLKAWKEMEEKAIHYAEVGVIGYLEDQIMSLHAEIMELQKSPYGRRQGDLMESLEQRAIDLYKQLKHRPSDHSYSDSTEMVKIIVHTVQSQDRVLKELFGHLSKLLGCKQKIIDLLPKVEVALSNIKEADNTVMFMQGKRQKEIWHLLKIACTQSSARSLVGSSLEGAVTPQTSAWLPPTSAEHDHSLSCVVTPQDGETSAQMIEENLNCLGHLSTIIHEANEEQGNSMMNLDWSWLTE
How it was run: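 Reaction stopped with 20 mM EDTA plus 2 nM Eu-labelled phospho-specific antibody. TR-FRET (ex 340 nm; 615/665 nm) read 2 h later. Counts normalized; inhibition relative to solvent control; triplicates.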

[3] = target: T3, recombinant IKKβ (Homo sapiens, UniProt O14920); assay: LANCE Ultra TR-FRET kinase assay, recombinant IKKβ; assay type: biochemical
T3 sequence (O14920 1-756): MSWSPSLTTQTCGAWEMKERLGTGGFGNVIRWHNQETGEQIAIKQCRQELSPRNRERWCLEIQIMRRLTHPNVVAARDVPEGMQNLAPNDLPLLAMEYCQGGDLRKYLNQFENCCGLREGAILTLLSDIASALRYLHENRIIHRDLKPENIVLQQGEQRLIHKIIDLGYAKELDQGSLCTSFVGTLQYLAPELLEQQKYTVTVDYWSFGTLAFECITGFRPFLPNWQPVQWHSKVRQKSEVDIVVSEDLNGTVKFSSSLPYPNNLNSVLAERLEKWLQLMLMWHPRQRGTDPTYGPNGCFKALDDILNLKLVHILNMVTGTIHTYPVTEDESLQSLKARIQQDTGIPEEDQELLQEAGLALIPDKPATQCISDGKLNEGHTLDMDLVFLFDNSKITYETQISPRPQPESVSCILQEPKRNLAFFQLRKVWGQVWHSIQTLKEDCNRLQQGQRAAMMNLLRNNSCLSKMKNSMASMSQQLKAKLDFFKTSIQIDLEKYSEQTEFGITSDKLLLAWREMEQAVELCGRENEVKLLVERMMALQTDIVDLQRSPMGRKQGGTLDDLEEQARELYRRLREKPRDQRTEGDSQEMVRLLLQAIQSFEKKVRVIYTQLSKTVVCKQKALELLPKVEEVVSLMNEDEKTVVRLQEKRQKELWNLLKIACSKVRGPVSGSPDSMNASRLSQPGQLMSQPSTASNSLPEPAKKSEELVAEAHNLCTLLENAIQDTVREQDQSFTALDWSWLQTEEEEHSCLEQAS
How it was run: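 Purified recombinant IKKβ (1 nM) in Hepes pH 7.4 buffer with MgCl₂, EGTA, DTT and Tween-20; 50 nM ULight-IκBα peptide substrate; 1.25 μM ATP. Runs 1 h at room temperature, then stopped with 20 mM EDTA plus 2 nM Eu-labelled phospho-specific antibody for TR-FRET. Activity is % of solvent control, 3–4 experiments in triplicate.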

[4] = target: T4, recombinant IKKε (Homo sapiens, UniProt Q14164); assay: LANCE Ultra TR-FRET kinase assay, recombinant IKKε; assay type: biochemical; conditions: 20 μM AdAr; ATP near apparent Km; vs solvent control; ± SD, 3–4 experiments
T4 sequence (Q14164 1-716): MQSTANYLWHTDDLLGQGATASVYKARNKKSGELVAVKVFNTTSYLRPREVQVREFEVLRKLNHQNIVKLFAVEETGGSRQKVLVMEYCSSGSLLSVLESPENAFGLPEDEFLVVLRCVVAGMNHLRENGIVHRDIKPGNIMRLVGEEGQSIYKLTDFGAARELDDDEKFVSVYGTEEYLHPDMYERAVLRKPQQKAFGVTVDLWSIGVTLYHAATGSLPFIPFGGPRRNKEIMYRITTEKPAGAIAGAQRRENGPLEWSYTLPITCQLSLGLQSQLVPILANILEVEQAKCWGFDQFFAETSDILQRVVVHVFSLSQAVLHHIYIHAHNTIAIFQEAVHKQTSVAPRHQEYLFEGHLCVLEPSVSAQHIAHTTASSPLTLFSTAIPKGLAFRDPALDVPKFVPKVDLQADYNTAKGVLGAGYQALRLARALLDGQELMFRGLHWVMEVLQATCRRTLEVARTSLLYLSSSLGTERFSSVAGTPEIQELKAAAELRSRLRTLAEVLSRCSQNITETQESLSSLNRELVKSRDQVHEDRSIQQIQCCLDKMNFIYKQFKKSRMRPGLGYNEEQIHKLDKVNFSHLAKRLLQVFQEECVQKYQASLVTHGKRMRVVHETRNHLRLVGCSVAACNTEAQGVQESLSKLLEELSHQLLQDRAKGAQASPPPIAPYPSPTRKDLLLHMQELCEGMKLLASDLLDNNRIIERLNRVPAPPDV
How it was run: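 Recombinant IKKε enzyme, 2 nM final, in Hepes pH 7.4 kinase buffer (10 mM MgCl₂, 1 mM EGTA, 2 mM DTT, 0.01% Tween-20). Substrate was 50 nM ULight-rpS6, with 5 μM ATP, run 2 h at room temperature. The reaction was quenched with 20 mM EDTA containing 2 nM Eu-anti-phospho antibody. After 2 h, TR-FRET was read at 615 and 665 nm (340 nm excitation). Percent inhibition was taken versus solvent control; triplicate points.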

[5] = target: T5, GST-RXRα LBD with D22 coactivator peptide (Homo sapiens, UniProt P19793); assay: TR-FRET RXR LBD-coactivator peptide recruitment assay, D22 peptide; assay type: biochemical; conditions: in combination with a low concentration of CD3254 agonist (Figure S2)
T5 sequence (P19793 227-458 limits assumed): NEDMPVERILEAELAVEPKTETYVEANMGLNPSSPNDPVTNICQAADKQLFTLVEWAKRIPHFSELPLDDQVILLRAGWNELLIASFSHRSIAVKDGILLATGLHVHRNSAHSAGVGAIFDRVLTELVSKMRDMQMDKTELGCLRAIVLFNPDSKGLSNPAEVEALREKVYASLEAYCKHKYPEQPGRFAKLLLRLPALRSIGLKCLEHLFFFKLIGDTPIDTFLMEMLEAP
How it was run: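 5 nM GST-RXRα LBD incubated at room temperature with 150 nM fluorescein-D22 peptide in 25 mM Hepes pH 7.4, 100 mM NaCl, 0.025% BSA, 5% glycerol, 0.005% Tween-20, 2.5 mM DTT. Ligand or DMSO (≤1%) added; 2 nM Tb-anti-GST antibody for detection. After 4 h, TR-FRET read at 495 and 520 nm. The 520/495 ratio was expressed as Delta F% against controls lacking GST-RXRα.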

[6] = tested on: Jurkat T cells; assay: CellTiter-GLO cell viability/proliferation assay; conditions: 4 μM, 24 h (Table 1)
[7] = target: GST-RXRα LBD; assay: AlphaScreen or HTRF

Molecule: (E)-3-[2-(3-Acetamidopropoxy)-3-(adamant-1-yl)-4-hydroxybiphenyl-4-yl]acrylic Acid [2c]
- % Inhibition of IKK activity IKKα [2]: 5.0 ± 4.9%
- % Inhibition of IKK activity IKKβ ([3]; 20 μM AdAr, ATP near apparent Km, vs solvent control, ± SD, 3–4 experiments): 0%
- % Inhibition of IKK activity IKKε [4]: 14.4 ± 4.1%

Molecule: CCCCCOc1cc2c(cc1-c1cc(/C=C/C(=O)O)ccc1O)C(C)(C)CCC2(C)C [34, UVI3003, reference compound]
- inhibition of RXRα LBD/D22 binding stimulated by CD3254 [5]: complete inhibition

Molecule: Cc1cc(O)c(C23CC4CC(CC(C4)C2)C3)cc1-c1ccc(CC(=O)O)cc1Cl [6a]
- inhibition of RXRα LBD/D22 binding stimulated by CD3254 [5]: 25%

Molecule: O=C(O)c1ccc(-c2cnc(-c3ccc(O)c(C45CC6CC(CC(C6)C4)C5)c3)s2)cc1 [8a, 4-[2-(3-Adamantan-1-yl-4-hydroxyphenyl)thiazol-5-yl]benzoic Acid]
- inhibition of Jurkat cell viability [6]: > 85%

Molecule: Cc1cc(O)c(C23CC4CC(CC(C4)C2)C3)cc1-c1ccc2cc(C(=O)O)ccc2c1Cl [4a]
- potency against IKKβ relative to MX781 3 (times more potent) ([3]; ratio of IC50 values): about 2.5 times
- inhibition in Gal4-RXRα transactivation assay, antagonist mode ([1]; 100 nM CD3254 plus 4 μM AdAr): 30%
- inhibition of RXRα LBD/D22 binding stimulated by CD3254 [5]: 25%
- inhibition of Jurkat cell viability [6]: > 85%

Next, values leading:

- Gal4-RXRα transactivation, % of the maximum activity observed with control rexinoid CD3254 ([1]; 4 μM AdAr, CD3254 1 μM): ~ 20%
- RXR Profile Agonist (fold induction of RXRα activity) ([1]; AdArs 4 μM, positive control CD3254 1 μM, vs solvent control cells): 3 fold induction
Molecule: COCCOCOc1ccc(-c2ncc(-c3ccc(C(=O)O)cc3)s2)cc1C12CC3CC(CC(C3)C1)C2 [8c, 4-[2-(3-Adamantan-1-yl-4-[(2-methoxyethoxy)methoxy]phenyl)thiazol-5-yl]benzoic Acid]

- Delta F% (ligand: 4a) [7]: 53%
- Delta F% (ligand: 4b) [7]: 187%
- Delta F% (ligand: 5a) [7]: 373%
- Delta F% (ligand: 5b) [7]: 437%
- Delta F% (ligand: 5c) [7]: 152%
- Delta F% (ligand: 6a) [7]: 81%
- Delta F% (ligand: 6b) [7]: 422%
- Delta F% (ligand: 7a) [7]: 162%
- Delta F% (ligand: 8a) [7]: 183%
- Delta F% (ligand: 8b) [7]: 117%
- Delta F% (ligand: 8c) [7]: 159%
- Delta F% (ligand: 9a) [7]: 116%
- Delta F% (ligand: 9b) [7]: 106%
- Delta F% (ligand: 9c) [7]: 122%
- Delta F% (ligand: 10a) [7]: 111%
- Delta F% (ligand: 10c) [7]: 172%
- Delta F% (ligand: 7d) [7]: 133%
- Delta F% (ligand: 8d) [7]: 115%
- Delta F% (ligand: 9d) [7]: 106%
- Delta F% (ligand: CD3254 33) [7]: 561%
- Delta F% (no ligand) [7]: 148%
Molecule: CPSSHSSLTERHKILHRLLQEGSPSK (biotin on the added C-terminal lysine (-K-biotin)) [biotinylated SRC-1-676-700 peptide]

- % inhibition of the CD3254-stimulated interaction (by 4a) [7]: 25%
- % inhibition of the CD3254-stimulated interaction (by 6a) [7]: 25%
- Delta F% (ligand: 4a) [7]: 29%
- Delta F% (ligand: 4b) [7]: 159%
- Delta F% (ligand: 5a) [7]: 487%
- Delta F% (ligand: 5b) [7]: 654%
- Delta F% (ligand: 5c) [7]: 113%
- Delta F% (ligand: 6b) [7]: 214%
- Delta F% (ligand: 7a) [7]: 156%
- Delta F% (ligand: 7c) [7]: 127%
- Delta F% (ligand: 8a) [7]: 94%
- Delta F% (ligand: 8b) [7]: 113%
- Delta F% (ligand: 8c) [7]: 133%
- Delta F% (ligand: 9c) [7]: 119%
- Delta F% (ligand: 10a) [7]: 102%
- Delta F% (ligand: 10c) [7]: 170%
- Delta F% (ligand: 9d) [7]: 87%
- Delta F% (ligand: CD3254 33) [7]: 416%
- Delta F% (no ligand) [7]: 100%
Molecule: fluorescein-LPYEGSLLLKLLRAPVEEV [fluorescein labeled D22 coactivator peptide]
